{"source": "ChEMBL document CHEMBL2202989", "about": "“New adamantane phenylalkylamines with σ-receptor binding affinity and anticancer activity, associated with putative antagonism of neuropathic pain” (J Med Chem, 2012)", "key": {"IGROV-1 [1]": {"tested_on": "IGROV-1", "test": "Cell cycle arrest in human IGROV1 cells assessed as accumulation at S phase at 0.5 uM after 24 hrs using propidium iodide staining by FACS analysis (reference value: 29 %)", "assay_type": "functional"}, "PC-3 [2]": {"tested_on": "PC-3", "test": "Induction of apoptosis in human PC3 cells assessed as healthy cells at 50 uM using annexin V/7-AAD by FACS analysis (reference value: 91 %)", "assay_type": "functional"}, "PC-3 [3]": {"tested_on": "PC-3", "test": "Cell cycle arrest in human PC3 cells assessed as accumulation at G2 phase at 15 uM after 24 hrs using propidium iodide staining by FACS analysis (reference value: 12 %)", "assay_type": "functional"}, "BXPC-3 [4]": {"tested_on": "BXPC-3", "test": "Induction of apoptosis in human BxPC3 cells assessed as cleaved caspase3 containing cells at 5 uM by antibody-based FACS analysis (reference value: 8.2 %)", "assay_type": "functional"}, "PC-3 [5]": {"tested_on": "PC-3", "test": "Cell cycle arrest in human PC3 cells assessed as accumulation at sub G1 phase at 0.5 uM after 24 hrs using propidium iodide staining by FACS analysis (reference value: 4 %)", "assay_type": "functional"}, "IGROV-1 [6]": {"tested_on": "IGROV-1", "test": "Induction of apoptosis in human IGROV1 cells assessed as healthy cells at 0.5 uM using annexin V/7-AAD by FACS analysis (reference value: 86 %)", "assay_type": "functional"}, "BXPC-3 [7]": {"tested_on": "BXPC-3", "test": "Induction of apoptosis in human BxPC3 cells assessed as cleaved caspase3 containing cells at 50 uM by antibody-based FACS analysis (reference value: 8.2 %)", "assay_type": "functional"}, "BXPC-3 [8]": {"tested_on": "BXPC-3", "test": "Antitumor activity against human BxPC3 cells xenografted in SCID mouse assessed as tumor growth inhibition at 45 mg/kg, ip administered 3 consecutives days per week for three cycles measured after 3 cycles relative to control", "assay_type": "functional", "details": "BXPC-3, ip, route intraperitoneal, read-out: TGI", "in_short": "(§1)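 BxPC3 xenografts were grown in SCID mice from inocula of 10^6 exponentially growing cells, with 10 mice (20 tumors) per group. Treatment started ip once tumors averaged about 100 mm3. The test agent was given in 5% Tween 80 and gemcitabine in water for injection. Tumor volume was measured by caliper twice weekly and %ΔT/ΔC was computed; two-tailed Student's t test.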"}, "PC-3 [9]": {"tested_on": "PC-3", "test": "Induction of apoptosis in human PC3 cells assessed as cleaved caspase3 containing cells at 15 uM by antibody-based FACS analysis (reference value: 3.2 %)", "assay_type": "functional"}, "BXPC-3 [10]": {"tested_on": "BXPC-3", "test": "Cell cycle arrest in human BxPC3 cells assessed as accumulation at G1 phase at 0.5 uM after 24 hrs using propidium iodide staining by FACS analysis (reference value: 41 %)", "assay_type": "functional", "in_short": "(§2)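 Cells were plated 24 h before treatment and exposed for 24 h at final 0.5, 5, 15 and 50 μM in 0.5% DMSO, against vehicle-treated controls. Cells were then trypsinised and fixed in cold ethanol for 3 h at 4 °C. They were stained in a mix of RNase (200 μg/mL) and PI (1 mg/mL) for 45 min at room temperature in the dark. Flow cytometry used 488 nm excitation and 10 000 gated cells. Phase percentages were assigned from DNA content.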"}, "PC-3 [11]": {"tested_on": "PC-3", "test": "Cell cycle arrest in human PC3 cells assessed as accumulation at S phase at 15 uM after 24 hrs using propidium iodide staining by FACS analysis (reference value: 42 %)", "assay_type": "functional"}, "BXPC-3 [12]": {"tested_on": "BXPC-3", "test": "Cell cycle arrest in human BxPC3 cells assessed as accumulation at >G2/M phase at 15 uM after 24 hrs using propidium iodide staining by FACS analysis (reference value: 6 %)", "assay_type": "functional", "in_short": "as §2"}, "IGROV-1 [13]": {"tested_on": "IGROV-1", "test": "Cell cycle arrest in human IGROV1 cells assessed as accumulation at sub G1 phase at 5 uM after 24 hrs using propidium iodide staining by FACS analysis (reference value: 4 %)", "assay_type": "functional"}, "IGROV-1 [14]": {"tested_on": "IGROV-1", "test": "Cell cycle arrest in human IGROV1 cells assessed as accumulation at sub G1 phase at 0.5 uM after 24 hrs using propidium iodide staining by FACS analysis (reference value: 4 %)", "assay_type": "functional"}, "IGROV-1 [15]": {"tested_on": "IGROV-1", "test": "Cell cycle arrest in human IGROV1 cells assessed as accumulation at >G2/M phase at 0.5 uM after 24 hrs using propidium iodide staining by FACS analysis (reference value: 21 %)", "assay_type": "functional", "in_short": "as §2"}, "BXPC-3 [16]": {"tested_on": "BXPC-3", "test": "Induction of apoptosis in human BxPC3 cells assessed as early apoptosis at 5 uM using annexin V/7-AAD by FACS analysis (reference value: 9 %)", "assay_type": "functional"}, "BXPC-3 [17]": {"tested_on": "BXPC-3", "test": "Antitumor activity against human BxPC3 cells xenografted in SCID mouse assessed as tumor growth inhibition at 40 mg/kg, ip administered 3 consecutives days per week for three cycles measured after 3 cycles relative to control", "assay_type": "functional", "details": "BXPC-3, ip, route intraperitoneal, read-out: TGI", "in_short": "as §1"}, "BXPC-3 [18]": {"tested_on": "BXPC-3", "test": "Growth inhibition of human BxPC3 cells after 48 hrs by SRB assay", "assay_type": "functional", "details": "BXPC-3, 48 h", "in_short": "(§3)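 Cells grown in RPMI 1640 with 5% heat-inactivated FCS, 2 mM L-glutamine and antibiotics, 37 °C, 5% CO2. Seeded at 3500–30000 cells/well and left 24 h before dosing. DMSO solutions added at 10-fold dilutions from 100 to 0.01 μM for 48 h. Cells TCA-fixed and SRB-stained, absorbance read at 540 nm; GI50 derived against the time-zero plate.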"}, "PC-3 [19]": {"tested_on": "PC-3", "test": "Induction of apoptosis in human PC3 cells assessed as early apoptosis at 50 uM using annexin V/7-AAD by FACS analysis (reference value: 5 %)", "assay_type": "functional", "in_short": "(§4)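 Cells plated 24 h before treatment, then exposed 24 h to 0.5, 5, 15 or 50 μM compound (final DMSO 0.5%); vehicle controls included. Cells scraped and stained with annexin V-FITC and 7-AAD for 15 min on ice in the dark. Flow cytometry with 488 nm excitation, 10,000 gated cells. Early apoptosis was annexin V+/7-AAD−, late was annexin V+/7-AAD+.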"}, "PC-3 [20]": {"tested_on": "PC-3", "test": "Induction of apoptosis in human PC3 cells assessed as healthy cells at 5 uM using annexin V/7-AAD by FACS analysis (reference value: 91 %)", "assay_type": "functional"}, "IGROV-1 [21]": {"tested_on": "IGROV-1", "test": "Induction of apoptosis in human IGROV1 cells assessed as cleaved caspase3 containing cells at 50 uM by antibody-based FACS analysis (reference value: 3.9 %)", "assay_type": "functional"}, "U-251": {"tested_on": "U-251", "test": "Growth inhibition of human U251 cells after 48 hrs by SRB assay", "assay_type": "functional", "details": "U-251, 48 h", "in_short": "as §3"}, "IGROV-1 [22]": {"tested_on": "IGROV-1", "test": "Induction of apoptosis in human IGROV1 cells assessed as total apoptotic death at 15 uM using annexin V/7-AAD by FACS analysis (reference value: 13 %)", "assay_type": "functional", "in_short": "as §4"}, "NHDF": {"tested_on": "NHDF", "test": "(§5) Growth inhibition of human NHDF cells after 48 hrs by SRB assay", "assay_type": "cell-based", "details": "nhdf, 48 h", "in_short": "as §3"}, "[23]": {"test": "as §5", "assay_type": "cell-based", "details": "NHDF cells", "in_short": "as §3"}, "IGROV-1 [24]": {"tested_on": "IGROV-1", "test": "Induction of apoptosis in human IGROV1 cells assessed as early apoptosis at 0.5 uM using annexin V/7-AAD by FACS analysis (reference value: 9 %)", "assay_type": "functional"}, "PC-3 [25]": {"tested_on": "PC-3", "test": "Induction of apoptosis in human PC3 cells assessed as cleaved caspase3 containing cells at 0.5 uM by antibody-based FACS analysis (reference value: 3.2 %)", "assay_type": "functional"}, "BXPC-3 [26]": {"tested_on": "BXPC-3", "test": "Cell cycle arrest in human BxPC3 cells assessed as accumulation at sub G1 phase at 0.5 uM after 24 hrs using propidium iodide staining by FACS analysis (reference value: 9 %)", "assay_type": "functional", "in_short": "as §2"}, "IGROV-1 [27]": {"tested_on": "IGROV-1", "test": "Induction of apoptosis in human IGROV1 cells assessed as early apoptosis at 15 uM using annexin V/7-AAD by FACS analysis (reference value: 9 %)", "assay_type": "functional"}}}
{"smiles": "CN1CCN(CCCc2ccc(C(c3ccccc3)C34CC5CC(CC(C5)C3)C4)cc2)CC1", "note": "(centres undefined)", "values": [{"measurement": "Activity", "setting": "IGROV-1 [1]", "value": 26, "unit": "%"}, {"measurement": "Activity", "setting": "PC-3 [2]", "value": 43, "unit": "%"}, {"measurement": "Activity", "setting": "PC-3 [3]", "value": 11, "unit": "%"}, {"measurement": "Activity", "setting": "BXPC-3 [4]", "value": 4, "unit": "%"}, {"measurement": "Activity", "setting": "PC-3 [5]", "value": 4, "unit": "%"}, {"measurement": "Activity", "setting": "IGROV-1 [6]", "value": 89, "unit": "%"}, {"measurement": "Activity", "setting": "BXPC-3 [7]", "value": 4.8, "unit": "%"}, {"measurement": "inhibition in vivo at 45 mg/kg", "setting": "BXPC-3 [8]", "value": 37.2, "unit": "%"}, {"measurement": "Activity", "setting": "PC-3 [9]", "value": 2.5, "unit": "%"}, {"measurement": "Activity", "setting": "BXPC-3 [10]", "value": 41, "unit": "%"}, {"measurement": "Activity", "setting": "PC-3 [11]", "value": 31, "unit": "%"}, {"measurement": "Activity", "setting": "BXPC-3 [12]", "value": 5, "unit": "%"}, {"measurement": "Activity", "setting": "IGROV-1 [13]", "value": 4, "unit": "%"}, {"measurement": "Activity", "setting": "IGROV-1 [14]", "value": 4, "unit": "%"}, {"measurement": "Activity", "setting": "IGROV-1 [15]", "value": 20, "unit": "%"}, {"measurement": "Activity", "setting": "BXPC-3 [16]", "value": 11, "unit": "%"}, {"measurement": "inhibition in vivo at 40 mg/kg", "setting": "BXPC-3 [17]", "value": 21.8, "unit": "%"}, {"measurement": "GI50", "setting": "BXPC-3 [18]", "value": 3.41, "unit": "µM"}, {"measurement": "LC50", "setting": "BXPC-3 [18]", "value": 0.0088, "unit": "µM"}, {"measurement": "TGI", "setting": "BXPC-3 [18]", "value": 6.1, "unit": "µM"}, {"measurement": "Activity", "setting": "PC-3 [19]", "value": 15, "unit": "%"}, {"measurement": "Activity", "setting": "PC-3 [20]", "value": 92, "unit": "%"}, {"measurement": "Activity", "setting": "IGROV-1 [21]", "value": 15.8, "unit": "%"}, {"measurement": "GI50", "setting": "U-251", "value": 3.62, "unit": "µM"}, {"measurement": "TGI", "setting": "U-251", "value": 5.93, "unit": "µM"}, {"measurement": "CC50", "setting": "U-251; read-out: LC50 (the source's name)", "value": 0.00824, "unit": "µM"}, {"measurement": "Activity", "setting": "IGROV-1 [22]", "value": 57, "unit": "%"}, {"measurement": "LC50", "setting": "NHDF", "value": 100, "unit": "µM"}, {"measurement": "TGI", "setting": "NHDF", "value": 78.2, "unit": "µM"}, {"measurement": "GI50 at 48 h", "setting": "[23]", "value": 9.68, "unit": "µM"}, {"measurement": "Activity", "setting": "IGROV-1 [24]", "value": 8, "unit": "%"}, {"measurement": "Activity", "setting": "PC-3 [25]", "value": 1.7, "unit": "%"}, {"measurement": "Activity", "setting": "BXPC-3 [26]", "value": 11, "unit": "%"}, {"measurement": "Activity", "setting": "IGROV-1 [27]", "value": 37, "unit": "%"}]}
